Compound activity deposited in PubChem BioAssay by several laboratories.
CHOP inhibitor – blocks CHOP induction under ER stress; CHO-K1 CHOP-promoter luciferase, tunicamycin-induced, 15-18 h; inhibition, % at 10 µM; 220,000 compounds, 3.8% hits; AID 2732;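 active = compounds that reduced the stress-induced luciferase reporter signal by more than about 70% of percent inhibition, limit read from the data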;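 note: 0% = tunicamycin plus vehicle and 100% = wells without tunicamycin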
XBP1 UPR activ – adaptive UPR (XBP1) activation | activation, % at 20 µM | 330,000 compounds, 0.33% hits | AID 463104 | CHO-XBP1 luciferase reporter, IRE1-XBP1 UPR activation, luminescence; percent of tunicamycin response, DMSO as zero;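 active = versus positive control, 20 µM dose yields 30% or more activation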;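 note: 100% = tunicamycin at 10 µg/mL and 0% = DMSO only wells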
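Signal: luciferase luminescence; Assay system: CHO-XBP1 luciferase reporter cells; Amount: one thousand reporter cells per well; Dosing: 20 µM single concentration, DMSO 1%; Benchmarks: high control tunicamycin 10 µg/mL final, low control DMSO vehicle only; Schedule: 6 h compound exposure at 37 °C, 5% CO2; Evaluation: percent activation relative to tunicamycin reference.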
CHOP UPR activ – activators of apoptotic arm of unfolded protein response (CHOP); 330,000 compounds, 0.34% hits; CHO-CHOP luciferase reporter, UPR activation, luminescence; percent of tunicamycin response over DMSO baseline; AID 449763; activation, % at 10 µM;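 active = at 10 µM dose, activation of 40% or more, normalized to positive control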;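 note: 100% = tunicamycin at 10 µg/mL and 0% = DMSO alone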
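Test system: CHO CHOP reporter cells. Input: 500 CHO-CHOP cells per well. Medium: F12 with 10% FBS. Technique: luciferase luminescence. Measure: percent activation relative to tunicamycin control. Dosing: 10 µM compound, 0.5% DMSO. Timing: 16-18 h cell attachment, then 6 h compound exposure, 37 °C.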
TLR9-MyD88 block – blocks human TLR9 binding to MyD88; inhibition, % at 4.98 µM; AID 504734; CHO BLA complementation TLR9-MyD88, CCF4 FRET ratio; 340,000 compounds, 0.21% hits;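 active = inhibition above the mean over all tested compounds plus 3 SD, cut at about 21% in these data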;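 note: 0% = DMSO only wells and 100% = clavulanate BLA inhibitor control wells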
NOD2 RIPK2 PPI – blocks binding of human NOD2 to RIPK2; inhibition, % at 4.98 µM; O43353; 360,000 compounds, 0.38% hits; CHO BLA complementation NOD2-RIPK2, CCF4 ratio; in the data active = inhibition above about 21%;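 note: 0% = vehicle only and 100% = reference blocker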
Target sequence (O43353 whole entry, looked up): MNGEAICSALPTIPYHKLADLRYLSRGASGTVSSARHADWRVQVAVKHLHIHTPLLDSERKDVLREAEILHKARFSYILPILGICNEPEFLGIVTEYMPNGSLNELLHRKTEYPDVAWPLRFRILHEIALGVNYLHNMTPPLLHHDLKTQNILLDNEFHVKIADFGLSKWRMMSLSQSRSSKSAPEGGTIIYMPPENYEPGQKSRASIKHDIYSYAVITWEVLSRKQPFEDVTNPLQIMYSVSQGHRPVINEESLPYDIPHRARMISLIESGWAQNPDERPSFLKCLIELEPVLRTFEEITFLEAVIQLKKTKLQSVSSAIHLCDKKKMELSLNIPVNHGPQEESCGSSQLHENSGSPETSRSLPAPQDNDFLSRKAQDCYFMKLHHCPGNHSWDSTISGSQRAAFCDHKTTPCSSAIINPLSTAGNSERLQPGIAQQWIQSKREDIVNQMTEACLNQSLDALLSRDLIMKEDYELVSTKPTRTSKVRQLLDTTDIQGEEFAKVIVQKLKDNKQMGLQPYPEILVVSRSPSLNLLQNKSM
TLR4 MyD88 comp – blocks binding of human TLR4 to MyD88. O00206+Q99836. HeLa CL3-4 TLR4/MyD88 BLA complementation, FRET ratio. inhibition, % at 8.4 µM. 200,000 compounds, 0.18% hits. AID 861; in the data active = inhibition above about 25%;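 note: 0% = vehicle and 100% = reference inhibitor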
NOD2-RIPK2 conf – confirmation of human NOD2-RIPK2 interaction inhibitors; inhibition, % at 4.98 µM; 1,200 compounds, 70% hits; AID 624370; shares compounds with NOD2 RIPK2 PPI; CHO cells, NOD2-RIPK2 BLA complementation, CCF4 FRET;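 active = mean inhibition across replicates above a set limit taken from the earlier primary screen, cut at about 21% in these data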;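 note: 0% = DMSO-only wells and the high end = clavulanate BLA-blocked wells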
NOD2 BLA counter – NOD2-RIPK2 counterscreen BLA reporter activity; shares compounds with NOD2 RIPK2 PPI; CHO BLA reporter, CCF4 FRET ratio; inhibition, % at 4.98 µM; 1,200 compounds, 57% hits;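 active = mean inhibition above the low-control mean inhibition plus three low-control SD, cut at about 11% in these data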;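 note: 0% = DMSO only wells and 100% = clavulanate high control wells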
* = called active by the depositor; nt = no result given. The full list was thinned out, with hits kept by preference.

SMILES	CHOP inhibitor	XBP1 UPR activ	CHOP UPR activ	TLR9-MyD88 block	NOD2 RIPK2 PPI	TLR4 MyD88 comp	NOD2-RIPK2 conf	NOD2 BLA counter
O=Nc1c(O)[nH]c2ccc(Cl)c(Cl)c12	nt	nt	nt	17.4	28.4*	nt	26.4*	15.2*
CSCCC(c1nc2ccccc2[nH]1)n1c(/C=C/c2ccc(F)c(F)c2)nc2ccccc21 (configuration not stated)	nt	nt	nt	nt	-13.9	nt	nt	nt
CCCCNc1c(-c2ccc(-c3ccc(C(C)=O)cc3)c(OC)c2)nc2cnccn12	nt	2.1	4.2	9.0	22.9*	nt	20.8	29.7*
Cc1cc2nc(N)sc2cc1[N+](=O)[O-]	7.7	7.9	1.4	-11.8	5.2	-6.3	nt	nt
O=C1OCCN1C(=O)[C@H]1[C@H](c2ccc(F)cc2)C(c2cccc(Cl)c2)=NN1c1ccc(Br)cc1	nt	1.1	0.4	-12.8	26.2*	nt	14.7	48.1*
COc1ccccc1N(C)S(=O)(=O)c1ccc(C(=O)OCC(N)=O)cc1	-19.4	2.0	-1.3	6.6	49.9*	-2.6	1.0	-3.7
O=C(O)c1cccc2c1C(=O)N(CC1CCCO1)C2 (configuration not stated)	31.7	-3.4	1.8	6.2	-2.5	8.8	nt	nt
O=C(Nc1ccc(O)cc1)c1cc2n(n1)C(C(F)(F)F)CC(c1ccco1)N2 (configuration not stated)	6.7	4.3	-1.4	2.5	0.7	4.4	nt	nt
O=C(c1ccc(NS(=O)(=O)c2cccs2)cc1)N1CCOCC1	nt	-1.0	-1.0	-10.3	-1.0	nt	nt	nt
N#Cc1ccc(C(C(=O)NC2CCCCC2)n2c(=O)c(-c3cc4ccccc4[nH]3)nc3ccccc32)cc1 (configuration not stated)	nt	nt	nt	nt	53.5*	nt	50.2*	71.1*
N#CC(C#N)=C1C=CC=CN1/C(=C\c1ccco1)C(=O)c1ccc(-c2ccccc2)cc1	107.0*	nt	nt	14.6	21.7*	9.3	78.3*	15.8*
COc1ccc(C(C(=O)NC2CCCCC2)n2c(=O)c(-c3cc4ccccc4[nH]3)nc3ccccc32)cc1 (configuration not stated)	nt	nt	nt	nt	43.7*	nt	40.8*	64.9*
Cc1ccc(NS(=O)(=O)c2ccc(NC(=O)C3CC3)cc2)c(C)c1	nt	-7.9	-0.1	-15.2	-5.1	nt	nt	nt
O=C(NCC1CCCO1)c1ccc(CSCc2cccc(F)c2)o1 (configuration not stated)	20.8	-2.3	1.7	-7.6	-14.3	7.1	nt	nt
CCc1ccc(C(=O)Cn2ncc(Cl)c(Cl)c2=O)cc1	2.8	0.4	37.1	19.3	34.3*	12.4	39.9*	8.7
O=c1[nH]c2cc3c(cc2cc1CN(CCc1ccccc1)Cc1nnnn1CC1CCCO1)OCO3 (configuration not stated)	12.2	-1.2	-0.4	4.6	10.2	-9.1	nt	nt
C=CC(=O)N1C/C(=C/c2ccccc2)C(=O)/C(=C\c2ccccc2)C1	nt	nt	nt	-4.5	45.2*	nt	43.5*	5.7
C=CCNC(=S)NNc1nc2c(c(=O)[nH]1)C1(CCCC1)Cc1ccccc1-2	31.7	1.8	0.4	2.8	-9.8	-7.3	nt	nt
CCCCCC[n+]1ccccc1/C=C/c1ccc(N(C)C)cc1	nt	nt	nt	nt	33.5*	nt	41.0*	40.8*
COc1ccc(Nc2nnc(SCC(=O)N3CC(=O)Nc4ccccc43)s2)cc1	10.4	-1.7	0.2	-1.4	26.6*	3.0	3.5	-7.6
CC1=NNC(=O)/C1=C\c1cn(-c2ccccc2)nc1-c1cccs1	110.0*	-8.7	-8.6	6.9	59.9*	0.8	66.3*	-1.1
COc1ccc(-c2noc(CNS(=O)(=O)c3ccc(NC(C)=O)cc3)n2)cc1	nt	-3.5	-0.7	-5.0	2.0	nt	nt	nt
O=C(N/N=C/c1cc(Cl)cc(Cl)c1O)c1ccncc1	75.5*	-0.4	-3.2	18.3	32.5*	nt	26.0*	26.0*
Cc1cccc(C)c1NC(=O)C(c1ccccc1)n1c(=O)c(-c2cc3ccccc3[nH]2)nc2ccccc21 (configuration not stated)	nt	nt	nt	nt	46.6*	nt	45.3*	67.7*
N#C/C(=C\c1ccco1)C(=O)NCc1ccccc1	-23.9	1.2	0.8	4.8	-0.2	15.5	nt	nt
SMILES	CHOP inhibitor	XBP1 UPR activ	CHOP UPR activ	TLR9-MyD88 block	NOD2 RIPK2 PPI	TLR4 MyD88 comp	NOD2-RIPK2 conf	NOD2 BLA counter
O=C1OCCN1C(=O)[C@H]1[C@H](c2ccccc2)C(c2cccc(Cl)c2)=NN1c1ccc(Br)cc1	nt	-0.2	-0.4	-5.5	30.7*	nt	15.8	46.9*
Cc1ccc(C)c(NC(=O)C2CC=CCC2C(=O)O)c1 (configuration not stated)	20.0	0.7	-0.8	-2.4	-3.8	4.0	nt	nt
O=C(NC1CCCCC1)C(c1ccnc2ccccc12)n1c(=O)c(-c2cc3ccccc3[nH]2)nc2ccccc21 (configuration not stated)	nt	nt	nt	nt	51.0*	nt	49.7*	66.6*
COc1cc(-c2nc3cc(C)ccn3c2NC2CCCCC2)ccc1-c1ccc(C(C)=O)cc1	nt	4.0	3.7	1.9	11.1	nt	nt	nt
CCOc1ccc(S(=O)(=O)NCCCN2CCOCC2)c2ccccc12	-9.9	-6.1	-1.8	7.0	0.8	-0.6	nt	nt
C(=N\n1cnnc1)/c1cccc(Oc2ccccc2)c1	29.1	-2.5	2.1	4.3	-0.3	2.2	nt	nt
CCOC(=O)C1=CCN(S(=O)(=O)c2ccccc2C)C1c1ccc(F)cc1 (configuration not stated)	nt	nt	nt	nt	4.0	nt	nt	nt
CCOC(=O)Nc1ccc2c3c(cccc13)-c1ccccc1-2	nt	nt	nt	16.0	33.7*	nt	31.4*	47.2*
Nc1cc2c(cc1Cl)-c1ccc([N+](=O)[O-])cc1C2=NO	nt	nt	nt	-0.2	21.6*	nt	18.4	26.2*
Cn1nnnc1Sc1ncnc2scc(-c3ccc(-c4ccccc4)cc3)c12	nt	0.2	4.7	1.8	-1.1	nt	nt	nt
O=C1C(=O)c2cccnc2-c2ncccc21	nt	nt	nt	nt	40.8*	nt	2.9	3.8
CN(C(=O)CSc1nnnn1-c1ccc(O)cc1)C1CCCCC1	nt	2.6	1.1	-1.0	-5.8	nt	nt	nt
